Values belong to the compound of their own block, whether it stands above or below them.
Experiments:
HCT-116 [1] = assay: cells; assay type: functional, cell-based; settings: Homo sapiens, HCT-116, 72 h
[2] = target: T1, Hepatocyte growth factor receptor (Homo sapiens, UniProt P08581); settings: dose 100.0 nM, time 10.0 min
MCF7 = assay: cells; assay type: functional, cell-based; settings: Homo sapiens, MCF7, 72 h
Histone deacetylase 1 [3] = target: T2, Histone deacetylase 1 (Homo sapiens, UniProt Q13547); settings: Sf9, dose 100.0 nM, time 75.0 min
T2 sequence (Q13547 whole entry): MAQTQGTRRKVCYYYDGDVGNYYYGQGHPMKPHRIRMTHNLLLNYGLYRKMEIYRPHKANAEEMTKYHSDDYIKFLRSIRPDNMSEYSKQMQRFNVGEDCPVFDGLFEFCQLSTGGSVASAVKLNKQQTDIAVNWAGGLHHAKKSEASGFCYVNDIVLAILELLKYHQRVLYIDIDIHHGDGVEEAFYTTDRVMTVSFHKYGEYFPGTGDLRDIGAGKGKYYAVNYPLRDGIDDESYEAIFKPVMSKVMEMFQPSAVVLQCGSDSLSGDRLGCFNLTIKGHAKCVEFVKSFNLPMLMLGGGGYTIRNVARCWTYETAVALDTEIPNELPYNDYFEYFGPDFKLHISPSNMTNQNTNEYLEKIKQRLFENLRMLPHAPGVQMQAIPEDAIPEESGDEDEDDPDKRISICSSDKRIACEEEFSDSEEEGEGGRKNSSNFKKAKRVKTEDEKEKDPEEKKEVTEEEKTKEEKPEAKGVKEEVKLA

A549 = assay: cells; assay type: functional, cell-based; settings: Homo sapiens, A549, 72 h
[4] = target: T1, Hepatocyte growth factor receptor; assay: Inhibition of c-MET(unknown origin) using FAM labelled peptide substrate preincubated for 10 mins followed by substrate addition and measured by microplate reader method
Histone deacetylase 1 [5] = target: T2, Histone deacetylase 1; assay: Inhibition of human C-terminal Flag tagged HDAC1 (1 to 482 residues) expressed in SF9 cells using Ac-peptide substrate preincubated for 15 mins followed by substrate addition and measured after 60 mins by microplate reader method
HCT-116 [6] = assay: Cell cycle arrest in human HCT-116 cells assessed as accumulation of cells in G1 phase at 5 uM measured after 48 hrs by PI staining based flowcytometry method (reference value: 57.63%); assay type: functional
HCT-116 [7] = assay: Induction of apoptosis in human HCT-116 cells assessed as late apoptotic cells at 0.2 uM measured after 48 hrs by Annexin V/PI staining based Flowcytometry method (reference value: 1.44%); assay type: functional
How it was run: (§1)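 HCT-116 cells seeded at 10^5 cells/mL in 6-well plates. After 12 h, dosed at 0.2, 1.0 or 5.0 μM for 48 h, then washed three times in PBS. Stained with Annexin V-FITC/PI per kit and read by flow cytometry. Early apoptotic = Annexin V+/PI−, late = double positive. Mean ± S.D., n = 3.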

HCT-116 [8] = assay: Cell cycle arrest in human HCT-116 cells assessed as accumulation of cells in S phase at 5 uM measured after 48 hrs by PI staining based flowcytometry method (reference value: 30.63%); assay type: functional
HCT-116 [9] = assay: Induction of apoptosis in human HCT-116 cells assessed as necrotic cells at 0.2 uM measured after 48 hrs by Annexin V/PI staining based Flowcytometry method (reference value: 1.19%); assay type: functional
How it was run: as §1

HCT-116 [10] = assay: Induction of apoptosis in human HCT-116 cells assessed as early apoptotic cells at 1 uM measured after 48 hrs by Annexin V/PI staining based Flowcytometry method (reference value: 2.04%); assay type: functional
How it was run: as §1

HCT-116 [11] = assay: Induction of apoptosis in human HCT-116 cells assessed as viable cells at 5 uM measured after 48 hrs by Annexin V/PI staining based Flowcytometry method (reference value: 95.33%); assay type: functional; settings: read-out: Activity
How it was run: as §1

HCT-116 [12] = assay: Cell cycle arrest in human HCT-116 cells assessed as accumulation of cells in G2/M phase at 1 uM measured after 48 hrs by PI staining based flowcytometry method (reference value: 11.74%); assay type: functional
HCT-116 [13] = assay: Cell cycle arrest in human HCT-116 cells assessed as accumulation of cells in S phase at 1 uM measured after 48 hrs by PI staining based flowcytometry method (reference value: 30.63%); assay type: functional
HCT-116 [14] = assay: Induction of apoptosis in human HCT-116 cells assessed as late apoptotic cells at 5 uM measured after 48 hrs by Annexin V/PI staining based Flowcytometry method (reference value: 1.44%); assay type: functional
How it was run: as §1

HCT-116 [15] = assay: Induction of apoptosis in human HCT-116 cells assessed as necrotic cells at 5 uM measured after 48 hrs by Annexin V/PI staining based Flowcytometry method (reference value: 1.19%); assay type: functional
How it was run: as §1

HCT-116 [16] = assay: Induction of apoptosis in human HCT-116 cells assessed as early apoptotic cells at 0.2 uM measured after 48 hrs by Annexin V/PI staining based Flowcytometry method (reference value: 2.04%); assay type: functional
How it was run: as §1

HCT-116 [17] = assay: Cell cycle arrest in human HCT-116 cells assessed as accumulation of cells in G1 phase at 0.2 uM measured after 48 hrs by PI staining based flowcytometry method (reference value: 57.63%); assay type: functional
HCT-116 [18] = assay: Cell cycle arrest in human HCT-116 cells assessed as accumulation of cells in G2/M phase at 5 uM measured after 48 hrs by PI staining based flowcytometry method (reference value: 11.74%); assay type: functional
HCT-116 [19] = assay: Cell cycle arrest in human HCT-116 cells assessed as accumulation of cells in G2/M phase at 0.2 uM measured after 48 hrs by PI staining based flowcytometry method (reference value: 11.74%); assay type: functional
HCT-116 [20] = assay: Induction of apoptosis in human HCT-116 cells assessed as necrotic cells at 1 uM measured after 48 hrs by Annexin V/PI staining based Flowcytometry method (reference value: 1.19%); assay type: functional
How it was run: as §1

HCT-116 [21] = assay: Cell cycle arrest in human HCT-116 cells assessed as accumulation of cells in S phase at 0.2 uM measured after 48 hrs by PI staining based flowcytometry method (reference value: 30.63%); assay type: functional
HCT-116 [22] = assay: Induction of apoptosis in human HCT-116 cells assessed as viable cells at 0.2 uM measured after 48 hrs by Annexin V/PI staining based Flowcytometry method (reference value: 95.33%); assay type: functional; settings: read-out: Activity
How it was run: as §1

HCT-116 [23] = assay: Induction of apoptosis in human HCT-116 cells assessed as early apoptotic cells at 5 uM measured after 48 hrs by Annexin V/PI staining based Flowcytometry method (reference value: 2.04%); assay type: functional
How it was run: as §1

HCT-116 [24] = assay: Cell cycle arrest in human HCT-116 cells assessed as accumulation of cells in G1 phase at 1 uM measured after 48 hrs by PI staining based flowcytometry method (reference value: 57.63%); assay type: functional
HCT-116 [25] = assay: Induction of apoptosis in human HCT-116 cells assessed as viable cells at 1 uM measured after 48 hrs by Annexin V/PI staining based Flowcytometry method (reference value: 95.33%); assay type: functional; settings: read-out: Activity
How it was run: as §1

HCT-116 [26] = assay: Induction of apoptosis in human HCT-116 cells assessed as late apoptotic cells at 1 uM measured after 48 hrs by Annexin V/PI staining based Flowcytometry method (reference value: 1.44%); assay type: functional
How it was run: as §1

T1 sequence (P08581 whole entry): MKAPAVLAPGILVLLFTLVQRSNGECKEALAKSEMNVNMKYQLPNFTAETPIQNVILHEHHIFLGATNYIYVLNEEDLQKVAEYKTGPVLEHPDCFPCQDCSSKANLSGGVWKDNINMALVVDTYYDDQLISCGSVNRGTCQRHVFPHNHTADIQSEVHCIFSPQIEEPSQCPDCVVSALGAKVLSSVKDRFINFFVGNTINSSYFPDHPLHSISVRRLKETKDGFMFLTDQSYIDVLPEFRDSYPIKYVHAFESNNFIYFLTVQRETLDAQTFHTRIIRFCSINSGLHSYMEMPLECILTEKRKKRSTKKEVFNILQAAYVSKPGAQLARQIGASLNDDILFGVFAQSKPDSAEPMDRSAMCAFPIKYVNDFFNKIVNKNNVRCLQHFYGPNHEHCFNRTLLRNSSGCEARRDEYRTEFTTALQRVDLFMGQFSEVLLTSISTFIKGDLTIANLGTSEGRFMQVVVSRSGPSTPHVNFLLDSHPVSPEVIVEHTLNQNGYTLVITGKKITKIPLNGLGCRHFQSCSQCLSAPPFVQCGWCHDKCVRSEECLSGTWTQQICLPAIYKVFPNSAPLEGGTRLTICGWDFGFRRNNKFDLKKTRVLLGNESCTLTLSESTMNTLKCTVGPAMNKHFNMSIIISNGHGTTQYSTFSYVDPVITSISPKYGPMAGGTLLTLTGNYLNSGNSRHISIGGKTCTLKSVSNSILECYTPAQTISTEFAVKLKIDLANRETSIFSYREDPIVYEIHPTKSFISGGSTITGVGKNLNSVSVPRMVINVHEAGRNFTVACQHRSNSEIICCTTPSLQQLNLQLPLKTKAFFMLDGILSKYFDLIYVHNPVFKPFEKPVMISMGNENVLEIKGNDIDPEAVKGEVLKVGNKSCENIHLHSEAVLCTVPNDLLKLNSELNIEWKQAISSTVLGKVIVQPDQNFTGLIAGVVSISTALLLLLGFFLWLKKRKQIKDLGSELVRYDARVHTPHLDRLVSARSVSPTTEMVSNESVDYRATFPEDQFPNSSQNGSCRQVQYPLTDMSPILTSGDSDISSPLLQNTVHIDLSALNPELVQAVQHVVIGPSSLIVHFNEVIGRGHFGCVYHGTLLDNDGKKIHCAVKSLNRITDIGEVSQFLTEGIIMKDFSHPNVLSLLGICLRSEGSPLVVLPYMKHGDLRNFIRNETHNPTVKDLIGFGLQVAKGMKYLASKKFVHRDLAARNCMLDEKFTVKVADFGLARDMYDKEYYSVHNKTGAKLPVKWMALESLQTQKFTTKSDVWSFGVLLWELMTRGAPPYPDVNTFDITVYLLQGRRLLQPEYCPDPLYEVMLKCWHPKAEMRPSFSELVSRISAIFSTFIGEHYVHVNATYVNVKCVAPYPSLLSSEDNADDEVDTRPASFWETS

Compound: COc1cc2c(Oc3ccc(NC(=O)c4nn(-c5ccccc5C(F)(F)F)ccc4=O)cc3)ccnc2cc1OCC(=O)NO
- IC50 (HCT-116 [1]): 9500 nM
- inhibition [2]: 56.3%
- IC50 (MCF7): 6320 nM
- inhibition (Histone deacetylase 1 [3]): 1.2%
- IC50 (A549): > 20000 nM

Compound: COc1cc2c(Oc3ccc(NC(=O)c4nn(-c5ccc(C)cc5)cc(C)c4=O)cc3)ccnc2cc1OCCCCCCC(=O)NO
- IC50 (HCT-116 [1]): 400 nM
- inhibition [2]: 72.8%
- IC50 (MCF7): 2560 nM
- inhibition (Histone deacetylase 1 [3]): 47.6%
- IC50 (A549): 160 nM

Compound: COc1cc2c(Oc3ccc(NC(=O)c4nn(-c5ccccc5)ccc4=O)cc3)ccnc2cc1OCCCC(=O)NO
- IC50 (HCT-116 [1]): 940 nM
- inhibition [2]: 96.4%
- IC50 (MCF7): 7410 nM
- inhibition (Histone deacetylase 1 [3]): 12.6%
- IC50 (A549): 9260 nM

Compound: COc1cc2c(Oc3ccc(NC(=O)c4nn(-c5ccccc5F)cc(C)c4=O)cc3F)ccnc2cc1OCCCCCC(=O)NO
- IC50 (HCT-116 [1]): 590 nM
- inhibition [2]: 89.1%
- IC50 (MCF7): 2320 nM
- inhibition (Histone deacetylase 1 [3]): 61.1%
- IC50 (A549): 1320 nM

Compound: COc1cc2c(Oc3ccc(NC(=O)c4nn(-c5ccccc5C)cc(C)c4=O)cc3)ccnc2cc1OCCCC(=O)NO
- IC50 (HCT-116 [1]): 640 nM
- inhibition [2]: 98.5%
- IC50 (MCF7): 1600 nM
- inhibition (Histone deacetylase 1 [3]): 10.7%
- IC50 (A549): 4460 nM

Compound: COc1cc2c(Oc3ccc(NC(=O)c4nn(-c5cccc(C(F)(F)F)c5)cc(C)c4=O)cc3)ccnc2cc1OCCCCCCC(=O)NO
- IC50 (HCT-116 [1]): 590 nM
- inhibition [2]: 46.3%
- IC50 (MCF7): 750 nM
- inhibition (Histone deacetylase 1 [3]): 35.3%
- IC50 (A549): 780 nM

Compound: COc1cc2c(Oc3ccc(NC(=O)c4nn(-c5ccccc5)cc(C)c4=O)cc3F)ccnc2cc1OCCCN1CCOCC1
- IC50 (HCT-116 [1]): 370 nM
- inhibition [2]: 93.8%
- IC50 [4]: 7.42 nM
- IC50 (MCF7): 630 nM
- IC50 (A549): 1120 nM

Compound: COc1cc2c(Oc3ccc(NC(=O)c4nn(-c5ccccc5C)cc(C)c4=O)cc3)ccnc2cc1OCCCCCCC(=O)NO
- IC50 (HCT-116 [1]): 660 nM
- inhibition [2]: 78.6%
- IC50 (MCF7): 1830 nM
- inhibition (Histone deacetylase 1 [3]): 89.1%
- IC50 (A549): 3130 nM

Continued, in another order:

- IC50 (HCT-116 [1]): 350 nM
- inhibition [2]: 50.2%
- IC50 (MCF7): 3480 nM
- inhibition (Histone deacetylase 1 [3]): 5.2%
- IC50 (A549): 1590 nM
Compound: COc1cc2c(Oc3ccc(NC(=O)c4nn(-c5ccc(Cl)c(C(F)(F)F)c5)cc(C)c4=O)cc3)ccnc2cc1OCC(=O)NO

- IC50 (HCT-116 [1]): 370 nM
- inhibition [2]: 76.5%
- IC50 (MCF7): 1680 nM
- inhibition (Histone deacetylase 1 [3]): 62%
- IC50 (A549): 280 nM
Compound: COc1cc2c(Oc3ccc(NC(=O)c4nn(-c5cccc(C)c5)cc(C)c4=O)cc3)ccnc2cc1OCCCCCCC(=O)NO

- IC50 (HCT-116 [1]): 150 nM
- inhibition [2]: 88.6%
- IC50 [4]: 19.9 nM
- IC50 (Histone deacetylase 1 [5]): 34 nM
- IC50 (MCF7): 1610 nM
- inhibition (Histone deacetylase 1 [3]): 86.6%
- IC50 (A549): 420 nM
Compound: COc1cc2c(Oc3ccc(NC(=O)c4nn(-c5ccccc5)cc(C)c4=O)cc3)ccnc2cc1OCCCCCCC(=O)NO

- IC50 (HCT-116 [1]): 290 nM
- inhibition [2]: 95.7%
- IC50 (MCF7): 1830 nM
- inhibition (Histone deacetylase 1 [3]): 36.9%
- IC50 (A549): 1820 nM
Compound: COc1cc2c(Oc3ccc(NC(=O)c4nn(-c5ccccc5C)cc(C)c4=O)cc3)ccnc2cc1OCCCCCC(=O)NO

- IC50 (HCT-116 [1]): 220 nM
- IC50 [4]: 5.4 nM
- IC50 (Histone deacetylase 1 [5]): 18.5 nM
- IC50 (MCF7): 1590 nM
- IC50 (A549): 220 nM
Compound: COc1cc2c(Oc3ccc(NC(=O)c4nn(-c5ccccc5)ccc4=O)cc3)ccnc2cc1OCCCCCCC(=O)NO
- Activity (HCT-116 [6]): 5.5%
- Activity (HCT-116 [7]): 1.84%
- Activity (HCT-116 [8]): 13.28%
- Activity (HCT-116 [9]): 0.9%
- Activity (HCT-116 [10]): 8.44%
- viability at 5 µM (HCT-116 [11]): 75.6%
- Activity (HCT-116 [12]): 80.03%
- Activity (HCT-116 [13]): 15.1%
- Activity (HCT-116 [14]): 2.25%
- Activity (HCT-116 [15]): 2.96%
- Activity (HCT-116 [16]): 2.35%
- Activity (HCT-116 [17]): 55.37%
- Activity (HCT-116 [18]): 81.22%
- Activity (HCT-116 [19]): 14.59%
- Activity (HCT-116 [20]): 4.12%
- Activity (HCT-116 [21]): 30.04%
- viability at 0.2 µM (HCT-116 [22]): 94.9%
- Activity (HCT-116 [23]): 19.23%
- Activity (HCT-116 [24]): 4.87%
- viability at 1 µM (HCT-116 [25]): 84.3%
- Activity (HCT-116 [26]): 3.09%

From ChEMBL document CHEMBL4706531, “Discovery of Novel c-Mesenchymal-Epithelia transition factor and histone deacetylase dual inhibitors” (Eur J Med Chem, 2020)
